In ChEMBL document CHEMBL4513216, “Probing the Open Global Health Chemical Diversity Library for Multistage-Active Starting Points for Next-Generation Antimalarials” (ACS Infect Dis, 2020):

Assay: Toxicity liver stage against HepG2, at 10uM
Format: cell-based
Design: test concentration 10 uM, cell line HepG2-A16-CD81EGFP
Conditions: human, HepG2-A16-CD81EGFP cells; read-out: INHIBITION
Method in brief: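 Uninfected HepG2-A16-CD81EGFP cells, 3 × 10^3 per well, 1536-well, plated on prespotted compound at 10 μM final, parasite-free screening media added to match infected plates; puromycin 10 μM positive, DMSO 0.5% negative; run in parallel with 48 h PbLuc assay at 37 °C, 5% CO2; viability by CellTiter-Glo luminescence, normalized to controls.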

## O=C(c1cccnc1Oc1ccccc1)N1CCCn2ncnc21
  cytotoxicity at 10 µM: -13.7%

## CC(=O)N1CCC(N2CC[C@H](c3nc4cc(C)ccc4o3)C2)CC1
  cytotoxicity at 10 µM: 2.84%

## CCN(CC)C[C@H]1CN2CC[C@H]1C[C@@H]2CNC(=O)c1ccco1
  cytotoxicity at 10 µM: -2.49%

## COCCOc1ccc(-c2noc([C@@H]3CCCN3)n2)cn1
  cytotoxicity at 10 µM: -4.34%

## CN(C)c1ccc(-c2noc([C@@H]3CCCN3)n2)cn1
  cytotoxicity at 10 µM: 1.73%

## O=C1CO[C@H]2CN(S(=O)(=O)c3ccccc3)C[C@H]2N1Cc1ccccc1
  cytotoxicity at 10 µM: -1.69%

## Cc1ccccc1CN1C[C@@H]2OCC(=O)N(CC(N)=O)[C@@H]2C1
  cytotoxicity at 10 µM: -4.87%

## COCc1cn(C[C@H]2CC3CCN2C[C@@H]3C(=O)Nc2ccccc2)nn1 (stereo not given in full)
  cytotoxicity at 10 µM: -0.522%

## CC(C)NC(=O)C[C@@H]1CCNC[C@@H]1Cc1cc(-c2ccccn2)on1
  cytotoxicity at 10 µM: -3.15%

## CC1=C[C@@H](CNS(C)(=O)=O)[C@H](C(C)C)C[C@H]1CC(=O)NCCN(C)C
  cytotoxicity at 10 µM: 0.559%

## Cc1ccc(N2C(=O)N[C@@H]3CCN(C(=O)C4CCCC4)[C@@H]3C2=O)cc1
  cytotoxicity at 10 µM: 0.199%

## COc1ccc(NC(=O)Cn2ccc3c(=O)n(C)ccc32)cc1OC
  cytotoxicity at 10 µM: -4.34%

## CCCNC(=O)c1cn(C(C)(C)C)c2ncccc12
  cytotoxicity at 10 µM: -0.317%

## c1coc(CN2CCC3(CC2)CC(N2CCCC2)CO3)c1 (stereo not given)
  cytotoxicity at 10 µM: -11.9%

## O=S(=O)(c1cccc(Cl)c1)N1C[C@@H]2CCN[C@@H]2C1
  cytotoxicity at 10 µM: -0.331%

## CN(C)C(=O)N1CCN(c2ccc3ccc(C(=O)NC4CC4)cn23)CC1
  cytotoxicity at 10 µM: 6.53%

## CN(C)C(=O)N1CC[C@@H](O)[C@@H]1Cc1ccccc1
  cytotoxicity at 10 µM: 3.14%

## Cc1cnc(NC2CCc3c(ccc(=O)n3C)C2)nc1 (stereo not given)
  cytotoxicity at 10 µM: -149%

## CC(=O)N1CCC2(CC1)CN(C(=O)c1cccc3[nH]ccc13)C2
  cytotoxicity at 10 µM: -121%

## Cc1nnc([C@@H]2CC[C@@H]3[C@@H](CCN3CC3CCOCC3)O2)o1
  cytotoxicity at 10 µM: 7.64%

## Cc1noc(C2CCC3(CCN(C(=O)c4ncccn4)CC3)O2)n1 (stereo not given)
  cytotoxicity at 10 µM: 4.09%

## CCS(=O)(=O)N1CCC2(CC(=O)N(c3cnn(C)c3)C2)C1 (stereo not given)
  cytotoxicity at 10 µM: 6.92%

## CN1CCN(Cn2nc(-c3cccs3)ccc2=O)CC1
  cytotoxicity at 10 µM: 2.63%

## CC[C@H](C)[C@H](NC(=O)c1ccccc1-n1cnnn1)C(=O)OC
  cytotoxicity at 10 µM: 5.16%

## O=C(NCC(O)c1cccs1)c1cccc(Cl)c1 (stereo not given)
  cytotoxicity at 10 µM: -17.8%

## O=C(c1cnn2c1OCCC2)N1CCC2(CC1)OCCO2
  cytotoxicity at 10 µM: 7.91%

## Cc1cnc2n(c1=O)CC(C(=O)NC1CC1)CS2 (stereo not given)
  cytotoxicity at 10 µM: -18.3%

## Cc1nc(N2CCN(C(=O)c3ccccc3)CC2)c2c(n1)c(C)nn2C
  cytotoxicity at 10 µM: 15.7%

## Cc1nc(C)c(C(=O)N2CCc3nnc(C4CCCN4C)n3CC2)s1 (stereo not given)
  cytotoxicity at 10 µM: -4.34%

## Nc1nc(SCc2ccc3c(c2)OCO3)ns1
  cytotoxicity at 10 µM: -0.681%

## CCN(CC)S(=O)(=O)c1cc2c3c(c1)c(C)cc(=O)n3CCC2
  cytotoxicity at 10 µM: 2.85%

## Cc1cc(C)nc(N2CCC(c3c(C(N)=O)sc4ccccc34)C2)n1 (stereo not given)
  cytotoxicity at 10 µM: 8.78%

## O[C@H]1CN(Cc2ccnc(N3CCCC3)n2)CC[C@@]12CCCO2
  cytotoxicity at 10 µM: 3.62%

## Cc1c[nH]nc1C1CCN(C(=O)C2CCC2)CC1
  cytotoxicity at 10 µM: 5.33%

## Cc1nccc(C2CN(C(=O)c3cncnc3)C2)n1
  cytotoxicity at 10 µM: -2.46%

## O=C(c1nsc(Cl)c1Cl)N1CCc2nc3sccc3c(=O)n2CC1
  cytotoxicity at 10 µM: -20.4%

## CC(=O)N1CCC(Cc2nccnc2-c2c(C)n[nH]c2C)C1 (stereo not given)
  cytotoxicity at 10 µM: 10.7%

## Cc1ncc2c(n1)CCN(Cc1ncc(C(C)(C)C)o1)C2
  cytotoxicity at 10 µM: 14%

## COc1ccc(C)cc1C1(CNc2cn[nH]c(=O)c2Cl)CCOCC1
  cytotoxicity at 10 µM: -6.65%

## NC1(c2nc(-c3ccccc3)cc(=O)[nH]2)CCCC1
  cytotoxicity at 10 µM: 1.47%

## Cc1nc(CN(C)C(=O)Nc2cccc(COC(C)C)c2)no1
  cytotoxicity at 10 µM: 8.45%

## O=C(CCn1cccn1)NCCOc1ccc2c(c1)OCO2
  cytotoxicity at 10 µM: -5.01%

## Clc1cccc(C(CNc2ncccn2)N2CCOCC2)c1 (stereo not given)
  cytotoxicity at 10 µM: 4.55%

## Cc1nn(C)c(C)c1C(C)NCc1ccsc1 (stereo not given)
  cytotoxicity at 10 µM: 5.42%

## N#Cc1ccc(CN2CCCN(C(=O)CCn3cncn3)CC2)cc1
  cytotoxicity at 10 µM: -12.7%

## CN(Cc1cccc(Cl)c1)Cc1nnsc1Cl
  cytotoxicity at 10 µM: 6.78%

## CCN1CCC(CNC(=O)Nc2cccnc2OC)CC1
  cytotoxicity at 10 µM: -0.523%

## Cc1cc(C(=O)N2CCN(S(C)(=O)=O)[C@@H](C)C2)c(F)cc1F
  cytotoxicity at 10 µM: -1.78%

## COCCc1noc(CN2CCCC2c2noc(C3CC3)n2)n1 (stereo not given)
  cytotoxicity at 10 µM: 1.33%

## CC1Cc2ccccc2N1Cc1occc1C(=O)O (stereo not given)
  cytotoxicity at 10 µM: 0.995%

## CN(Cc1ccco1)C(=O)C1=NN(C)C(=O)CC1
  cytotoxicity at 10 µM: -144%

## CC(C)SCc1cccc(NC2CCN(C)C2=O)c1 (stereo not given)
  cytotoxicity at 10 µM: 1.26%

## Cc1ccc(S(=O)(=O)N(CC(N)=O)CC(C)C)cc1C
  cytotoxicity at 10 µM: -14.5%

## CS(=O)(=O)N1CCC(CSc2ccccc2)C1 (stereo not given)
  cytotoxicity at 10 µM: 1.58%

## O=C(CCn1cncn1)Nc1ccc(F)cc1OCC1CC1
  cytotoxicity at 10 µM: -2.58%

## COc1cc(OC)cc(C(=O)NCCCNc2ncccn2)c1
  cytotoxicity at 10 µM: -11.1%

## CCn1nc(C(=O)N2CCCC2c2noc(C3CC3)n2)ccc1=O (stereo not given)
  cytotoxicity at 10 µM: 5.65%

## CCN(CC)c1ccc(C(=O)NCC2(C(N)=O)CCOCC2)cn1
  cytotoxicity at 10 µM: 2.99%

## CSc1ncccc1C(=O)NCC(c1ccco1)N(C)C (stereo not given)
  cytotoxicity at 10 µM: 2.57%

## CS(=O)(=O)CC1(CNc2c(C#N)cnc3ccc(Cl)cc23)CC1
  cytotoxicity at 10 µM: 8.62%

## CC(=O)N1CCSCC1c1ccc(C)o1 (stereo not given)
  cytotoxicity at 10 µM: -0.872%

## CCn1c(CN2CCOC(Cn3cncn3)C2)nc2cc(F)ccc21 (stereo not given)
  cytotoxicity at 10 µM: -4.84%

## N#Cc1c(F)cccc1NCCCOCC1CCOC1 (stereo not given)
  cytotoxicity at 10 µM: -2.64%

## Cc1ccc(-c2nc(CNc3ccc(C(N)=O)c(C)c3)cs2)o1
  cytotoxicity at 10 µM: 23.9%

## CCCC(NC(=O)c1cc(C)n(C2CC2)c1C)c1nnn[nH]1 (stereo not given)
  cytotoxicity at 10 µM: -10.1%

## O=C(Nc1ccnc(OC2CCOC2)c1)C1CCC1 (stereo not given)
  cytotoxicity at 10 µM: 5.76%

## Cc1cccc(CN2CCc3onc(CN(C)C)c3C2)n1
  cytotoxicity at 10 µM: -4.62%

## CN1CCC(Cc2nc(-c3cnccn3)n(Cc3ccccc3)n2)CC1
  cytotoxicity at 10 µM: 1.21%

## OCc1cn(CC2CCN(C3CCSC3)CC2)nn1 (stereo not given)
  cytotoxicity at 10 µM: 0.55%

## CCN(C)C(=O)[C@H]1C[C@@](CC(C)C)(C(=O)OC)N(C)[C@H]1c1cccnc1
  cytotoxicity at 10 µM: 0.779%

## CN(CC(O)CO)C(=O)c1coc(COc2cccc(F)c2)n1 (stereo not given)
  cytotoxicity at 10 µM: -149%

## COc1ccc2c(C)c(C(=O)NCC3CN(S(C)(=O)=O)CCO3)oc2c1 (stereo not given)
  cytotoxicity at 10 µM: 9.52%

## CCNC(=O)[C@@H]1C[C@@H](NC(=O)c2ccc(C#N)cc2)CN1CCCSC
  cytotoxicity at 10 µM: -123%

## CCN(CCn1cccn1)Cc1nc(-c2ccc(C)o2)oc1C
  cytotoxicity at 10 µM: -4.7%

## CC(=O)N[C@@H]1CN(Cc2cccs2)C[C@H]1c1ccc(C)o1
  cytotoxicity at 10 µM: 6.54%

## CCCC(C)C(=O)N1CCC(c2cc(N3CCOCC3)nc(C)n2)CC1 (stereo not given)
  cytotoxicity at 10 µM: -3.35%

## COCCN1CCN(c2ncnc3nc(C)cc(C)c23)CC1
  cytotoxicity at 10 µM: 2.42%

## NCCn1cc(C(=O)N2CCNC(=O)C2c2cccc(F)c2)nn1 (stereo not given)
  cytotoxicity at 10 µM: 3.62%

## Cc1ccc(-c2cc(C(=O)N(C)Cc3noc4c3CCCC4)[nH]n2)s1
  cytotoxicity at 10 µM: -1.03%

## CCS(=O)(=O)N1CCC2(CCCN(Cc3cc(OC)ccc3F)C2)C1 (stereo not given)
  cytotoxicity at 10 µM: 14.4%

## Cc1cnn(CCNCc2ccccc2F)c1
  cytotoxicity at 10 µM: -9.54%

## CN(CC1COc2ccccc2O1)C(=O)NCCCn1cccn1 (stereo not given)
  cytotoxicity at 10 µM: -7.27%

## Fc1cccc(-c2nc(CN3CCCC3Cn3cccn3)co2)c1 (stereo not given)
  cytotoxicity at 10 µM: -11%

## COc1cccc(CNc2cc(N3CCCC3CO)ncn2)n1 (stereo not given)
  cytotoxicity at 10 µM: -12.5%

## COc1nc(C)ccc1CNc1cc(N2CCCC2CO)ncn1 (stereo not given)
  cytotoxicity at 10 µM: -8.02%

## CCc1[nH]ncc1C(=O)N1CCCC(n2nc(C)cc2C)C1 (stereo not given)
  cytotoxicity at 10 µM: -15.6%

## NS(=O)(=O)c1cccc(CNc2nccc(C(F)(F)F)n2)c1
  cytotoxicity at 10 µM: -11.1%

## COc1ccccc1C1(C(=O)N2CCCC(c3cc(C)[nH]n3)C2)CC1 (stereo not given)
  cytotoxicity at 10 µM: -16.7%

## CS(=O)(=O)NCC1CCCN(C(=O)c2ccco2)C1 (stereo not given)
  cytotoxicity at 10 µM: -19.3%

## CC(C)c1nn(C)c(N(C)C)c1CNCC(O)c1cccc(F)c1 (stereo not given)
  cytotoxicity at 10 µM: -1.82%

## Cc1noc(C2CCN(C(=O)CCc3nccs3)CC2)n1
  cytotoxicity at 10 µM: -5.43%

## COc1cc(CNCCc2cnn(C)c2)cc2c1OCCO2
  cytotoxicity at 10 µM: -4.82%

## Cc1cnn(CC(C)NCc2csc(-c3ccsc3)n2)c1 (stereo not given)
  cytotoxicity at 10 µM: -6.79%

## CN1N=C(C(=O)NCc2ccc3c(c2)CCCN3C)CCC1=O
  cytotoxicity at 10 µM: -0.602%

## O=C(NCc1cncc2c1CCN(Cc1ccc(F)cc1)C2)C1CC1
  cytotoxicity at 10 µM: -3.26%

## CN1CCN(CC2CC2)C(=O)C12CCN(C(=O)CC(F)(F)F)CC2
  cytotoxicity at 10 µM: 8.75%

## Cc1cccc(CN2CC[C@H]3[C@@H]2CC(=O)N3CC2CC2)n1
  cytotoxicity at 10 µM: -4.25%

## Cn1cc(C(=O)N[C@@H]2CN(CC3CCOCC3)[C@@H]3CCCO[C@@H]32)cn1
  cytotoxicity at 10 µM: 6.64%

## Cc1ccc(C(=O)N2CCC3(CCN(c4ccsc4)C3=O)C2)cn1 (stereo not given)
  cytotoxicity at 10 µM: -127%

## COC(=O)CN1CC(c2nc(Cc3ccccc3)no2)C1
  cytotoxicity at 10 µM: -22.9%

## O=C(c1ccccn1)N1CCc2ncc(Cn3cccn3)n2CC1
  cytotoxicity at 10 µM: 5.44%

## c1cnc(N2CCOC3(CCCN(c4cnccn4)C3)C2)nc1 (stereo not given)
  cytotoxicity at 10 µM: 10.1%

## Cc1cccc(CN2C(=O)C[C@H]3[C@@H]2CCN3CC2CC2)n1
  cytotoxicity at 10 µM: 6.59%

## Cc1ccc(CN2CCC3(CC2)CN(C(=O)c2cnccn2)CCO3)o1
  cytotoxicity at 10 µM: -4%

## CO[C@H]1CCN(c2nnc(C)s2)C[C@@H]1Cc1ccccc1
  cytotoxicity at 10 µM: 11.8%

## CN1[C@H](CN2CCCC2)C[C@@H]2CN(Cc3ccoc3)CC[C@@H]21
  cytotoxicity at 10 µM: -160%

## O=C(NCc1cccnc1)N1CCc2ncnc(C3CC3)c2CC1
  cytotoxicity at 10 µM: -144%

## O[C@H]1CCN(CC2CC2)[C@H]1Cc1ccncc1
  cytotoxicity at 10 µM: 0.165%

## O=C1C[C@@H]2[C@H](CCN2Cc2ccccn2)N1Cc1ccncc1
  cytotoxicity at 10 µM: 4.53%

## CC(C)c1ccccc1NC(=O)N1C[C@H]2CC[C@@H](C1)N(C)C2=O
  cytotoxicity at 10 µM: -3%
